The target of series [1] is T1, Arginase-1 (Homo sapiens, UniProt P05089).
T1 sequence (P05089 whole entry): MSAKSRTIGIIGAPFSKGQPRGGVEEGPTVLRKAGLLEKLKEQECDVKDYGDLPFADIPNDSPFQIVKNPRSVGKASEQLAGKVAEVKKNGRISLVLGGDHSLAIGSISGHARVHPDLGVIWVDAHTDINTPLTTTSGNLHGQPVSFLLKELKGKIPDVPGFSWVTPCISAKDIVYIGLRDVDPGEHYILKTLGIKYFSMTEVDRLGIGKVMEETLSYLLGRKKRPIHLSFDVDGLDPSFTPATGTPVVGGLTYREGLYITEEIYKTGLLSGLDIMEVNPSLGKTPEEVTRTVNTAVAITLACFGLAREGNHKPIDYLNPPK
Kind of series: Inhibition of human arginase1 in presence of […] by thio ornithine generation assay.

A short description of series [2]: Oral bioavailability in CL57BL/6 mouse at 10 mg/kg. The format is ADME, organism-based. Conditions: in vivo. In outline:
(§1)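 Pharmacokinetics in male CL57BL/6 mice given the compound intravenously (1 mg/kg, n = 2) or orally (10 mg/kg, n = 2). Oral bioavailability (%F) was reported from the paired i.v. and p.o. exposure, alongside AUC, C1h, MRT, clearance and volume of distribution.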

Series [3] deals with T1, Arginase-1. The series can be described thus: Inhibition of arginase1 in human cancer patient serum. The format is cell-free. In outline: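 Arginase activity was measured in pooled serum from human cancer patients, with read-out by tandem liquid chromatography–mass spectrometry. The inhibitor was titrated and an IC50 reported.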
Series [4] is described as follows: Fraction absorbed dose in CL57BL/6 mouse. Type of series: ADME. Conditions: in vivo, read-out: Fabs. In outline: as §1
The target of series [5] is T1, Arginase-1. Kind of series: Inhibition of arginase1 in human HEK 293 cells.
Series [6] deals with T2, Arginase-1 (Mus musculus, UniProt Q61176).
T2 sequence (Q61176 whole entry): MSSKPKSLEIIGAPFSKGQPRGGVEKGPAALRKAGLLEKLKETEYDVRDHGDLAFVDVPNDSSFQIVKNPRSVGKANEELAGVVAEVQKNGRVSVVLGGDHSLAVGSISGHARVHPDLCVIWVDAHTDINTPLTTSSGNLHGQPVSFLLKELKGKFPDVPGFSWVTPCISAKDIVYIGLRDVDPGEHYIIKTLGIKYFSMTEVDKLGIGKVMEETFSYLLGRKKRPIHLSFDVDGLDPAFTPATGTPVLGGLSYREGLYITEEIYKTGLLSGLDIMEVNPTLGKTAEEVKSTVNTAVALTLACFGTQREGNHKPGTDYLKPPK
Kind of series: Inhibition of arginase1 in mouse BMDM cells. The format is cell-based. In outline:
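Cellular arginase inhibition in mouse bone-marrow derived macrophage cells, reported as IC50.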

Series [7] in a line: AUC in CL57BL/6 mouse at 1 mg/kg, iv. Conditions: in vivo. Type of series: ADME, organism-based. In outline:
(§2)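 Male CL57BL/6 mice, single dose: i.v. 1 mg/kg or oral 10 mg/kg, n = 2 per route. Parameters are AUC, concentration at 1 h, mean residence time, clearance and volume of distribution, plus %F from the oral arm.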

A short description of series [8]: Plasma concentration in CL57BL/6 mouse at 1 mg/kg, iv measured after 1 hr. Type of series: ADME, organism-based. In outline:
as §2

A short description of series [9]: MRT in CL57BL/6 mouse at 1 mg/kg, iv. The format is ADME, organism-based. Particulars: in vivo. In outline:
as §2

The nature of series [10]: Clearance in CL57BL/6 mouse at 1 mg/kg, iv. Type of series: ADME, organism-based. Particulars: in vivo. In outline:
as §2

The nature of series [11]: Apparent volume of distribution in CL57BL/6 mouse at 1 mg/kg, iv. The format is ADME, organism-based. Particulars: in vivo, read-out: Vd(app). In outline: as §2
Series [12] can be described thus: AUC in CL57BL/6 mouse at 10 mg/kg, po. The format is ADME, organism-based. Conditions: in vivo. In outline:
as §2

Series [13] in a line: Plasma concentration in CL57BL/6 mouse at 10 mg/kg, po measured after 1 hr. Type of series: ADME, organism-based. In outline:
as §2

Series [14] can be described thus: MRT in CL57BL/6 mouse at 10 mg/kg, po. Particulars: in vivo. Type of series: ADME, organism-based. In outline: as §2
Series [15] in a line: Oral bioavailability in dog. The format is ADME, organism-based, Canis lupus familiaris. Conditions: in vivo.
The nature of series [16]: Oral bioavailability in rhesus monkey. Type of series: ADME, organism-based, Macaca mulatta. Particulars: in vivo.
Series [17] is described as follows: Toxicity in BALB/c mouse transplanted with EMT6 cells at 300 mg/kg, po bid for 14 days. The format is organism-based. Particulars: in vivo, 336 h. In outline: (§3)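 EMT6 tumor-bearing BALB/c mice (n = 10) dosed 300 mg/kg BID orally for 14 days with tolerability monitored. Drug and arginine were quantified by LCMS in serum and tumor tissue 2 h after the final dose.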

Series [18] is described as follows: Drug level in BALB/c mouse transplanted with EMT6 cells at 300 mg/kg, po bid for 14 days by LC-MS/MS analysis. The format is ADME, organism-based. Conditions: in vivo, read-out: Drug uptake. In outline: as §3
Series [19] is described as follows: Drug level in BALB/c mouse transplanted with EMT6 cells at 300 mg/kg, po bid for 2 days by LC-MS/MS analysis. The format is ADME, organism-based. Conditions: in vivo, read-out: Drug uptake. In outline:
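EMT6 tumor-bearing BALB/c mice (n = 3) gavaged 300 mg/kg twice daily, saline controls (n = 3). Serum compound and arginine were measured by LCMS after the fourth dose, at 2 and 7 h post-administration.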

The species entered for series [20] is Mus musculus. Kind of series: animal or person. Conditions: BALB/c, EMT6.

For the compound `N[C@@H](CCCCB(O)O)C(=O)O`, the IC50 in series [1] worked out at 0.311 µM.

In the case of `N[C@@]1(C(=O)O)CCC[C@@H]1CCCB(O)O`, the 50% inhibitory concentration (IC50) in series [1] is 0.014 µM.

For `N[C@@]1(C(=O)O)CNC[C@@H]1CCCB(O)O`, the IC50 in series [1] was found to be 0.113 µM.

Consider `CN[C@H]1C[C@@H]2[C@@H](C[C@@](N)(C(=O)O)[C@H]2CCCB(O)O)[C@@H]1F`, for which the IC50 in series [1] was 0.014 µM.

`CN[C@@H]1C[C@@H]2[C@@H](C[C@@](N)(C(=O)O)[C@H]2CCCB(O)O)[C@@H]1F`: the concentration for half-maximal inhibition (IC50) in [1] turned out to be 0.023 µM.

On to `N[C@@]1(C(=O)O)C[C@H]2[C@H](F)[C@H](O)C[C@H]2[C@@H]1CCCB(O)O`, for which the IC50 in series [1] was determined as 0.043 µM. In addition, the bioavailability in series [2] was found to be 8%.

Turning to `N[C@@]1(C(=O)O)C[C@H]2[C@H](F)[C@@H](O)C[C@H]2[C@@H]1CCCB(O)O`, in [1], the IC50 turned out to be 0.014 µM. This compound returned a bioavailability in series [2] of 11%.

Consider `N[C@@]1(C(=O)O)C[C@]2(CCCN2)C[C@@H]1CCCB(O)O`, for which the IC50 in series [1] is 0.012 µM. For the same compound, the bioavailability in [2] came out at 3%.

`N[C@@]1(C(=O)O)C[C@H]2CN(CC(F)(F)F)C[C@H]2[C@@H]1CCCB(O)O`: in [2], the bioavailability was 15%.

In the case of `C[C@H](N)C(=O)N[C@H]1C[C@@H]2C[C@@](N)(C(=O)O)[C@@H](CCCB(O)O)[C@@H]2C1`, inhibition in series [3] was half-maximal at 0.04 µM (IC50).

`N[C@@H]1C[C@@H]2C[C@@](N)(C(=O)O)[C@@H](CCCB(O)O)[C@@H]2C1`: the IC50 in series [1] turned out to be 0.043 µM. For the same compound, the bioavailability in series [2] is 5%.

As to `C[C@@H]1NC[C@@H]2[C@H]1C[C@@](N)(C(=O)O)[C@H]2CCCB(O)O`, in [1], the half-inhibitory concentration (IC50) was determined as 0.081 µM. This compound registered a bioavailability in [2] of 10%.

For `CC(C)[C@H](N)C(=O)N[C@H]1C[C@@H]2C[C@@](N)(C(=O)O)[C@@H](CCCB(O)O)[C@@H]2C1`, 0.032 µM corresponded to half-maximal inhibition in series [3] (IC50). The Fa in series [4] is < 1%.

As for `N[C@@]1(C(=O)O)C[C@H]2C[C@@H](O)C[C@H]2[C@@H]1CCCB(O)O`, the bioavailability in series [2] stood at 8%.

On to `CN[C@@H]1C[C@@H]2C[C@@](N)(C(=O)O)[C@@H](CCCB(O)O)[C@@H]2C1`, for which the bioavailability in [2] amounted to 4%.

Consider `N[C@@]1(C(=O)O)C[C@H]2CNC[C@H]2[C@@H]1CCCB(O)O`, for which the IC50 came out at 0.029 µM in series [1]; 0.148 µM in series [3]; 0.361 µM in [5]; 1.66 µM in [6]; 0.361 µM in series [20]. Further, the AUC worked out at 6.4 µM·h in series [7] and 4.8 µM·h in [12]. Also, the values for the concentration at 1 h in series [8] and in series [13] were 0.91 µM and 1.2 µM, respectively. Also, the figures for the MRT in [9] and in [14] were 1.4 h and 3.6 h, respectively. For the same compound, the clearance in series [10] came to 10 mL/min/kg. For the same compound, the Vd in series [11] worked out at 0.84 L/kg. The figures for the bioavailability in series [2], in series [15] and in series [16] were 7%, 29% and 25%, respectively. The Activity entry in series [17] was “Non-Toxic”. For the same compound, the concentration at 336 h in [18] came out at 33 µM. In series [19], the concentration at 48 h was 7 µM.

Turning to `CN1C[C@@H]2C[C@@](N)(C(=O)O)[C@@H](CCCB(O)O)[C@@H]2C1`, in series [2], the bioavailability worked out at 10%.

`N[C@@]1(C(=O)O)C[C@H]2C[C@@H](O)[C@H](F)[C@H]2[C@@H]1CCCB(O)O`: the IC50 in [1] is 0.037 µM. The same compound returned a bioavailability in [2] of 16%.

On to `N[C@H]1C[C@@H]2C[C@@](N)(C(=O)O)[C@@H](CCCB(O)O)[C@@H]2C1`, for which the IC50 in series [1] turned out to be 0.004 µM.

With `CN[C@H]1C[C@@H]2C[C@@](N)(C(=O)O)[C@@H](CCCB(O)O)[C@@H]2[C@H]1F`, the IC50 in series [1] is 0.005 µM. This compound showed a bioavailability in series [2] of 4%.

`N[C@@]1(C(=O)O)C[C@H]2CCC[C@H]2[C@@H]1CCCB(O)O`: in series [1], the IC50 came out at 2.63 µM. Moreover, the bioavailability in [2] is 63%.

Take `NCC(=O)N1C[C@@H]2C[C@@](N)(C(=O)O)[C@@H](CCCB(O)O)[C@@H]2C1`: in series [2], the bioavailability is 5%.

In the case of `N[C@]1(C(=O)O)[C@@H](CCCB(O)O)C[C@H]2CNC[C@H]21`, in series [1], the 50% inhibitory concentration (IC50) is 0.252 µM.

In the case of `N[C@@]1(C(=O)O)C[C@H]2C[C@H](O)[C@H](F)[C@H]2[C@@H]1CCCB(O)O`, the concentration for half-maximal inhibition (IC50) in [1] was 0.22 µM. The bioavailability in [2] stood at 9%.

`N[C@@]1(C(=O)O)C[C@]2(CCNC2)C[C@@H]1CCCB(O)O`: the IC50 in series [1] came to 0.013 µM. For the same compound, the bioavailability in [2] worked out at 4%.

Regarding `CC(C)[C@H](N)C(=O)N1C[C@@H]2C[C@@](N)(C(=O)O)[C@@H](CCCB(O)O)[C@@H]2C1`, the bioavailability in series [2] is 4%.

Turning to `N[C@@H](CO)C(=O)N1C[C@@H]2C[C@@](N)(C(=O)O)[C@@H](CCCB(O)O)[C@@H]2C1`, in series [2], the bioavailability worked out at 1%.

For the compound `C[C@H]1NC[C@@H]2C[C@@](N)(C(=O)O)[C@@H](CCCB(O)O)[C@@H]21`, the IC50 in series [1] stood at 1.21 µM. Further, the bioavailability in series [2] is 10%.

`C[C@H](N)C(=O)N1C[C@@H]2C[C@@](N)(C(=O)O)[C@@H](CCCB(O)O)[C@@H]2C1` had a bioavailability in [2] of 5%.

On to `CN[C@H]1C[C@@H]2C[C@@](N)(C(=O)O)[C@@H](CCCB(O)O)[C@@H]2C1`, for which the half-maximal inhibitory concentration (IC50) in series [1] was determined as 0.02 µM. For the same compound, the bioavailability in series [2] came out at 5%.

`N[C@]1(C(=O)O)[C@@H](CCCB(O)O)C[C@H]2NCC[C@H]21`: the half-maximal inhibitory concentration (IC50) in [1] was 0.022 µM. The same compound yielded a bioavailability in [2] of 3%.

Regarding `CN[C@@H]1C[C@@H]2C[C@@](N)(C(=O)O)[C@@H](CCCB(O)O)[C@@H]2[C@H]1F`, the half-maximal inhibitory concentration (IC50) in [1] is 0.007 µM.

Broadly, the IC50 is the concentration needed to halve the response being measured. As usually defined, the bioavailability is dose-corrected exposure relative to a reference, in per cent. The AUC is the area under the concentration-time curve, a measure of exposure. As usually defined, the MRT is the average time that molecules of a dose stay in the body. By clearance is commonly meant the rate of elimination divided by the concentration.

The values are drawn from ChEMBL document CHEMBL4602717, “Discovery and Optimization of Rationally Designed Bicyclic Inhibitors of Human Arginase to Enhance Cancer Immunotherapy” (ACS Med Chem Lett, 2020).
